According to ChEMBL document CHEMBL1149183, “Novel benzo[1,4]diazepin-2-one derivatives as endothelin receptor antagonists” (J Med Chem, 2004):

What was measured:
Endothelin receptor [1] = target: T1, Endothelin receptor (Rattus norvegicus, UniProt P26684+P21451); assay: Inhibitory potency at native endothelin A and endothelin B receptors by inhibiting endothelin-1 contractions of rat aortic rings; format: functional
T1 sequence (P26684 whole entry): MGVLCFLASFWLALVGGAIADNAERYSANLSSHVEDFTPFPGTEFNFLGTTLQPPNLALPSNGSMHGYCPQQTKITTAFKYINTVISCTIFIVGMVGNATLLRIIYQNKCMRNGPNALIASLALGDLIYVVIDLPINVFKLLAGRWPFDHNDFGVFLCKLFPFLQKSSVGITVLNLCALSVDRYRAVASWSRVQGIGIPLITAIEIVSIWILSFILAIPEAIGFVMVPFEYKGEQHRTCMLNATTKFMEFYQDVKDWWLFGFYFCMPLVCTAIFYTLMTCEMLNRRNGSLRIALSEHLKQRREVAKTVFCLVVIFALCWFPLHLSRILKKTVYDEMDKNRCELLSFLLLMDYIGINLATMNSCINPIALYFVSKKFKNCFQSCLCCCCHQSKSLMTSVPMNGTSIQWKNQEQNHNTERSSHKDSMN
T1 sequence (P21451 whole entry): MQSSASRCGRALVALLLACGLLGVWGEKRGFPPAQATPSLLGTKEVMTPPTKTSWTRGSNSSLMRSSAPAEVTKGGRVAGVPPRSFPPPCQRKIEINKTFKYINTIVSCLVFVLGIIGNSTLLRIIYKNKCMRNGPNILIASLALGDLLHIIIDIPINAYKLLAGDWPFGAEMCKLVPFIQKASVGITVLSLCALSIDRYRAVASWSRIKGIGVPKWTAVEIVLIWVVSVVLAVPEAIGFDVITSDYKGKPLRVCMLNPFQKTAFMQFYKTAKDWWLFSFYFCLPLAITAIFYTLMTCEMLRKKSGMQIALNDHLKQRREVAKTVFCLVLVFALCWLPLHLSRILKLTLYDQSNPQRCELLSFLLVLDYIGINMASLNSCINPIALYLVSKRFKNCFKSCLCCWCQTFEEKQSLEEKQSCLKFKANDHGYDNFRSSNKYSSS

[2] = target: T2, Endothelin receptor type B (Homo sapiens, UniProt P24530); assay: Antagonist activity towards human recombinant Endothelin B receptor expressed in chinese hamster ovary (CHO) cells determined using [125I]ET1 as radioligand; format: functional, cell-based
T2 sequence (P24530 whole entry): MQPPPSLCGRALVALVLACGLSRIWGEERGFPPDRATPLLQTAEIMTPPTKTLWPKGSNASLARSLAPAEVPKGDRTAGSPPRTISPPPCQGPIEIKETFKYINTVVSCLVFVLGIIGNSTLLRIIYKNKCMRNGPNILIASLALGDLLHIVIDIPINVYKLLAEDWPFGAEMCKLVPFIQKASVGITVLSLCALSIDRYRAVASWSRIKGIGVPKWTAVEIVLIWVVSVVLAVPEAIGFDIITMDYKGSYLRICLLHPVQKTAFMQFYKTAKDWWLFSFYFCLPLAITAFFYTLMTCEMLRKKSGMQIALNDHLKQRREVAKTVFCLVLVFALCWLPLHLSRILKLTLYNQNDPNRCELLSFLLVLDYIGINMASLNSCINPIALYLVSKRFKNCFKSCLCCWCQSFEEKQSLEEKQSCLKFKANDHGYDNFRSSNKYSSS

Endothelin-1 receptor = target: T3, Endothelin-1 receptor (Homo sapiens, UniProt P25101); assay: Antagonist activity towards human recombinant Endothelin A receptor expressed in chinese hamster ovary (CHO) cells determined using [125I]ET1 as radioligand; format: functional, cell-based
T3 sequence (P25101 whole entry): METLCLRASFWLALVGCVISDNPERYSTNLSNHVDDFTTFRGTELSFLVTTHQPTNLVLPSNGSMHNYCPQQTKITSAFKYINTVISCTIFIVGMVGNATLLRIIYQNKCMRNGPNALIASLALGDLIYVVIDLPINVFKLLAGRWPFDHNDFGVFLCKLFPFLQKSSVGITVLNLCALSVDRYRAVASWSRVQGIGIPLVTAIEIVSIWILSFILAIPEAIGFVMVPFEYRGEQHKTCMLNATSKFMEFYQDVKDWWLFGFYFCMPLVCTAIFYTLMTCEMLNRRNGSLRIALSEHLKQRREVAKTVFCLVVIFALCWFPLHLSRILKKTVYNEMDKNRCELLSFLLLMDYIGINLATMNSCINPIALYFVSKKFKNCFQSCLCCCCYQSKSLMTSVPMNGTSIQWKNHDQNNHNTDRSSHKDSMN

Rattus norvegicus [3] = species: Rattus norvegicus; assay: Duration of action of compound for reducing the blood pressure of rats was determined; format: functional
In short: (§1)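 Single oral dose of 30 mg/kg suspended in 10% arabic gum to hypertensive Dahl salt-sensitive rats carrying telemetry for arterial pressure and heart rate; area between pre- and post-treatment pressure curves calculated; fall in mean arterial pressure and duration of action also taken from recordings.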

Rattus norvegicus [4] = assay: In vivo area between curve (ABC) as calculated from the blood pressure recordings before and after administration of 30 mg/kg to hypertensive Dahl salt sensitive rats; number of rats=12; format: functional; in short: as §1
Endothelin receptor [5] = target: T1, Endothelin receptor; assay: Inhibitory potency at native endothelin A and B receptors by inhibiting sarafotoxin Sf6 contractions of rat tracheal rings; format: functional
Rattus norvegicus [6] = species: Rattus norvegicus; assay: Maximum effect on reduction of mean arterial blood pressure was determined in rats; format: functional; in short: as §1
Cytochrome P450 3A4 = Cytochrome P450 3A4 (Homo sapiens, UniProt P08684); assay: Inhibition of human cytochrome P450 3A4; format: ADME
Cytochrome P450 3A4, sequence (P08684 whole entry, canonical isoform): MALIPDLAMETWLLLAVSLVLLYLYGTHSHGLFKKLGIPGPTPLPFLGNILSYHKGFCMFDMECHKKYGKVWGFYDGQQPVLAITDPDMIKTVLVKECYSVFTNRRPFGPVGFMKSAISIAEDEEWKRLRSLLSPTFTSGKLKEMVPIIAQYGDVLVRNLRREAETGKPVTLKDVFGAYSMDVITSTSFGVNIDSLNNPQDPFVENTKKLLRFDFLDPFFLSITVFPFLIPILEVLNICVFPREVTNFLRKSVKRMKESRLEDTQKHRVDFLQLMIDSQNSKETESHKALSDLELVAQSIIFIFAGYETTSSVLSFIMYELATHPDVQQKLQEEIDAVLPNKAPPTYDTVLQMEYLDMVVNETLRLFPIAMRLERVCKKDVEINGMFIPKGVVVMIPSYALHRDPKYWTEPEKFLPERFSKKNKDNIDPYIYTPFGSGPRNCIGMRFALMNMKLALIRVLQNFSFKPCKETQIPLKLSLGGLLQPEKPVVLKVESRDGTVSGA
In short: (§2)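 Human liver microsomes with isoform marker reactions near substrate Km: diclofenac 4'-hydroxylation (2C9), dextromethorphan […] (2D6), midazolam 1'-hydroxylation (3A4); metabolite formation by LC-MS/MS; IC50 reported.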

[7] = Log D value was evaluated; format: physicochemical; conditions: octanol/water, pH 7.4; read-out: Log D7.4
In short: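 Shake-flask partition, n-octanol versus aqueous phase buffered to pH 7.4 (67 mM KH2PO4/67 mM Na2HPO4), volume ratio 1:9; both phases assayed by HPLC.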

Cytochrome P450 2C9 = Cytochrome P450 2C9 (Homo sapiens, UniProt P11712); assay: Inhibition of human cytochrome P450 2C9; format: ADME; in short: as §2
Cytochrome P450 2C9, sequence (P11712 whole entry): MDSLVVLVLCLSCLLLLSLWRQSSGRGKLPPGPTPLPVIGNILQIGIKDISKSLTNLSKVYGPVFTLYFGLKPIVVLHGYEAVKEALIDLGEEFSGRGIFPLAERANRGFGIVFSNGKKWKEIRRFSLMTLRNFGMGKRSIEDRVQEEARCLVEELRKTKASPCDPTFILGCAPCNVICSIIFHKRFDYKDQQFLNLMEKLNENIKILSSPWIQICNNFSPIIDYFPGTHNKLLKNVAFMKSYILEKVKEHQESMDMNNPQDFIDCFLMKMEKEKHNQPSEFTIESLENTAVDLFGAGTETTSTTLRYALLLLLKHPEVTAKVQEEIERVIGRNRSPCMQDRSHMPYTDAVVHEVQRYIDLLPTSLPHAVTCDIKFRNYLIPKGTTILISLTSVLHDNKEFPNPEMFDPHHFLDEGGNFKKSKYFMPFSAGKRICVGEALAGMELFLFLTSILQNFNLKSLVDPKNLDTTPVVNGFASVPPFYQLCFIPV

Cytochrome P450 2D6 = Cytochrome P450 2D6 (Homo sapiens, UniProt P10635); assay: Inhibition of human cytochrome P450 2D6; format: ADME; in short: as §2
Cytochrome P450 2D6, sequence (P10635 whole entry): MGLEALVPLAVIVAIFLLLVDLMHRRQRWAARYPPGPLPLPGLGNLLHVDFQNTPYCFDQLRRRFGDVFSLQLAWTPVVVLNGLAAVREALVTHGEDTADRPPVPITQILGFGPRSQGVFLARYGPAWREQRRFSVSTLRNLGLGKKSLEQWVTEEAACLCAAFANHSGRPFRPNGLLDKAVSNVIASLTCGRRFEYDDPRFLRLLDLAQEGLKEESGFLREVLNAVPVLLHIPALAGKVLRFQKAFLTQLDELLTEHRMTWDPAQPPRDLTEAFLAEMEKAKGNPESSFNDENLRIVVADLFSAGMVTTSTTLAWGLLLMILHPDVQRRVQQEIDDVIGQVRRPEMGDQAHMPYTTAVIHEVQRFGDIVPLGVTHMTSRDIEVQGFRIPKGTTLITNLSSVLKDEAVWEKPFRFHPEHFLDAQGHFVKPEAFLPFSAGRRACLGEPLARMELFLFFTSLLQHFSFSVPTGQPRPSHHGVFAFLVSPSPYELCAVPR

Rattus norvegicus [8] = assay: In vivo area between curve (ABC) as calculated from the blood pressure recordings before and after administration of 30 mg/kg to hypertensive Dahl salt sensitive rats; number of rats=15; format: functional; in short: as §1
Rattus norvegicus [9] = assay: In vivo area between curve (ABC) as calculated from the blood pressure recordings before and after administration of 30 mg/kg to hypertensive Dahl salt sensitive rats; number of rats=10; format: functional; in short: as §1
Rattus norvegicus [10] = assay: In vivo area between curve (ABC) as calculated from the blood pressure recordings before and after administration of 30 mg/kg to hypertensive Dahl salt sensitive rats; number of rats=6; format: functional; in short: as §1
Rattus norvegicus [11] = assay: In vivo area between curve (ABC) as calculated from the blood pressure recordings before and after administration of 30 mg/kg to hypertensive Dahl salt sensitive rats; number of rats=14; format: functional; in short: as §1

Structure (SMILES)	pA2 (Endothelin receptor [1])	IC50 [2] [nM]	IC50 (Endothelin-1 receptor) [nM]	Duration of action (Rattus norvegicus [3]) [h]	ABC (Rattus norvegicus [4]) [mmHg·h]	pA2 (Endothelin receptor [5])	Max effect (Rattus norvegicus [6]) [mmHg]	IC50 (Cytochrome P450 3A4) [nM]	logD [7]	IC50 (Cytochrome P450 2C9) [nM]	IC50 (Cytochrome P450 2D6) [nM]	ABC (Rattus norvegicus [8]) [mmHg·h]	ABC (Rattus norvegicus [9]) [mmHg·h]	ABC (Rattus norvegicus [10]) [mmHg·h]	ABC (Rattus norvegicus [11]) [mmHg·h]
COc1ccc(CN2C(=O)CN[C@](c3cccc(C)c3)([C@H](Oc3nc(C)cc(C)n3)C(=O)O)c3ccccc32)cc1 (racemic)	6.32	50.7	6.3	–	–	–	–	–	–	–	–	–	–	–	–
Cc1cc(C)nc(O[C@H](C(=O)O)[C@@]2(c3cccc(-c4ccccc4)c3)NCC(=O)N(Cc3c(Cl)cccc3Cl)c3ccccc32)n1 (racemic)	8.98	25	16.9	18	200	7.37	-15	–	–	–	–	–	–	–	–
Cc1cc(C)nc(O[C@H](C(=O)O)[C@@]2(c3cccc(-c4ccccc4)c3)NCC(=O)N(Cc3c(F)cc(F)cc3F)c3ccccc32)n1 (racemic)	9.03	89.8	7.9	24	–	7.07	-12	7000	1.8	28000	> 50000	250	–	–	–
Cc1cc(C)nc(O[C@H](C(=O)O)[C@@]2(c3ccccc3)NCC(=O)N(Cc3c(F)cc(F)cc3F)c3ccccc32)n1 (racemic)	8.18	83.6	2.5	54	–	6.18	-21	41000	0.4	> 50000	> 50000	–	674	–	–
CCCCc1cccc([C@]2([C@H](Oc3nc(C)cc(C)n3)C(=O)O)NCC(=O)N(Cc3c(F)cccc3Cl)c3ccccc32)c1 (racemic)	8.72	7.1	7.6	36	409	7.88	-23	–	–	–	–	–	–	–	–
CCCCc1cccc([C@]2([C@H](Oc3nc(C)cc(C)n3)C(=O)O)NCC(=O)N(Cc3c(F)cc(F)cc3F)c3ccccc32)c1 (racemic)	8.36	33.2	13.9	18	–	7.72	-13	5000	2.3	15000	> 50000	–	–	214	–
Cc1cc(C)nc(O[C@H](C(=O)O)[C@@]2(c3ccccc3)NCC(=O)N(C)c3ccccc32)n1 (racemic)	–	184	12.3	–	–	–	–	> 50000	-2	> 50000	> 50000	–	–	–	–
Cc1cc(C)nc(O[C@H](C(=O)O)[C@@]2(c3ccccc3)NCC(=O)N(Cc3c(F)c(F)c(F)c(F)c3F)c3ccccc32)n1 (racemic)	7.87	28.8	6.8	–	–	–	–	–	–	–	–	–	–	–	–
Cc1cc(C)c(CN2C(=O)CN[C@](c3ccccc3)([C@H](Oc3nc(C)cc(C)n3)C(=O)O)c3ccccc32)c(C)c1 (racemic)	8.1	15.5	6.7	–	–	–	–	–	–	–	–	–	–	–	–
CCCCc1cccc([C@]2([C@H](Oc3nc(C)cc(C)n3)C(=O)O)NCC(=O)N(Cc3ccc(OC)cc3)c3ccccc32)c1 (racemic)	7.69	36.5	7.9	–	–	–	–	–	–	–	–	–	–	–	–
Cc1cc(C)nc(O[C@H](C(=O)O)[C@@]2(c3ccccc3)NCC(=O)N(Cc3ccc(F)c(F)c3F)c3ccccc32)n1 (racemic)	7.93	49.7	6.5	–	–	–	–	–	–	–	–	–	–	–	–
CCCCc1cccc([C@]2([C@H](Oc3nc(C)cc(C)n3)C(=O)O)NCC(=O)N(Cc3c(C)cc(C)cc3C)c3ccccc32)c1 (racemic)	7.83	13.6	18.3	24	285	7.44	-21	–	–	–	–	–	–	–	–
Cc1cc(C)cc(O[C@H](C(=O)O)[C@@]2(c3ccccc3)NCC(=O)N(Cc3c(F)cc(F)cc3F)c3ccccc32)c1 (racemic)	8.27	565	17.2	32	–	7.02	-28	14000	2.1	15000	> 50000	–	–	–	483
Cc1cc(C)cc(O[C@H](C(=O)O)[C@@]2(c3ccccc3)NCC(=O)N(Cc3c(F)cccc3Cl)c3ccccc32)c1 (racemic)	6.59	184	18.9	30	267	6.89	-13	–	–	–	–	–	–	–	–
COC(c1ccccc1)(c1ccccc1)[C@H](Oc1nc(C)cc(C)n1)C(=O)O (racemic) [AMBRISENTAN]	7.09	–	21.7	32	–	5.63	-17	–	–	–	–	–	–	409	–
